In brackets after ≈: the same amount, converted by molar mass.
What was measured:
Type in all cases: functional
Staphylococcus aureus [1] = assay: Antibacterial activity against community-acquired methicillin-resistant panton-valentine leukocidin-negative Staphylococcus aureus isolate 1470 after 24 hrs by modified broth macrodilution method; settings: isolate 1470, 24 h
Procedure, shortened: (§1)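 MIC read after 24 h incubation by modified broth macrodilution, validated per CLSI recommendations, against recent clinical MRSA isolates (hospital- and community-acquired, hVISA, VISA, VRSA). Daptomycin tests ran in Mueller-Hinton broth with added calcium.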

Staphylococcus aureus [2] = assay: Antibacterial activity against vancomycin-resistant Staphylococcus aureus after 24 hrs by modified broth macrodilution method; procedure, shortened: as §1
Staphylococcus aureus [3] = assay: Antibacterial activity against hospital-acquired methicillin-resistant Staphylococcus aureus isolate 1806 after 24 hrs by modified broth macrodilution method; settings: isolate 1806, 24 h; procedure, shortened: as §1
Staphylococcus aureus [4] = assay: Antibacterial activity against community-acquired methicillin-resistant panton-valentine leukocidin-positive Staphylococcus aureus isolate 593 after 24 hrs by modified broth macrodilution method; settings: isolate 593, 24 h; procedure, shortened: as §1
Staphylococcus aureus [5] = assay: Antibacterial activity against vancomycin-intermediate Staphylococcus aureus isolate 1010 after 24 hrs by modified broth macrodilution method; settings: isolate 1010, 24 h; procedure, shortened: as §1
Staphylococcus aureus [6] = assay: Antibacterial activity against vancomycin-intermediate Staphylococcus aureus isolate 1009 after 24 hrs by modified broth macrodilution method; settings: isolate 1009, 24 h; procedure, shortened: as §1
Staphylococcus aureus [7] = assay: Antibacterial activity against vancomycin-intermediate Staphylococcus aureus isolate 1017 after 24 hrs by modified broth macrodilution method; settings: isolate 1017, 24 h; procedure, shortened: as §1
Staphylococcus aureus [8] = assay: Antibacterial activity against vancomycin-intermediate Staphylococcus aureus isolate 1005 after 24 hrs by modified broth macrodilution method; settings: isolate 1005, 24 h; procedure, shortened: as §1
Staphylococcus aureus [9] = assay: Antibacterial activity against vancomycin-hetero-intermediate Staphylococcus aureus after 24 hrs by modified broth macrodilution method; procedure, shortened: as §1
Staphylococcus aureus [10] = assay: Antibacterial activity against community-acquired methicillin-resistant panton-valentine leukocidin-positive Staphylococcus aureus isolate 693 after 24 hrs by modified broth macrodilution method; settings: isolate 693, 24 h; procedure, shortened: as §1
Staphylococcus aureus [11] = assay: Antibacterial activity against vancomycin-resistant Staphylococcus aureus isolate 1263 after 24 hrs by modified broth macrodilution method; settings: isolate 1263, 24 h; procedure, shortened: as §1
Staphylococcus aureus [12] = assay: Antibacterial activity against community-acquired methicillin-resistant panton-valentine leukocidin-positive Staphylococcus aureus isolate 950 after 24 hrs by modified broth macrodilution method; settings: isolate 950, 24 h; procedure, shortened: as §1
Staphylococcus aureus [13] = assay: Antibacterial activity against hospital-acquired methicillin-resistant Staphylococcus aureus isolate 1851 after 24 hrs by modified broth macrodilution method; settings: isolate 1851, 24 h; procedure, shortened: as §1
Staphylococcus aureus [14] = assay: Antibacterial activity against hospital-acquired methicillin-resistant Staphylococcus aureus isolate 1776 after 24 hrs by modified broth macrodilution method; settings: isolate 1776, 24 h; procedure, shortened: as §1
Staphylococcus aureus [15] = assay: Antibacterial activity against community-acquired methicillin-resistant panton-valentine leukocidin-positive Staphylococcus aureus isolate 813 after 24 hrs by modified broth macrodilution method; settings: isolate 813, 24 h; procedure, shortened: as §1
Staphylococcus aureus [16] = assay: Antibacterial activity against vancomycin-resistant Staphylococcus aureus isolate 510 after 24 hrs by modified broth macrodilution method; settings: isolate 510, 24 h; procedure, shortened: as §1
Staphylococcus aureus [17] = assay: Antibacterial activity against hospital-acquired methicillin-resistant Staphylococcus aureus isolate 1766 after 24 hrs by modified broth macrodilution method; settings: isolate 1766, 24 h; procedure, shortened: as §1
Staphylococcus aureus [18] = assay: Antibacterial activity against vancomycin-intermediate Staphylococcus aureus isolate 1012 after 24 hrs by modified broth macrodilution method; settings: isolate 1012, 24 h; procedure, shortened: as §1
Staphylococcus aureus [19] = assay: Antibacterial activity against hospital-acquired methicillin-resistant Staphylococcus aureus isolate 1808 after 24 hrs by modified broth macrodilution method; settings: isolate 1808, 24 h; procedure, shortened: as §1
Staphylococcus aureus [20] = assay: Antibacterial activity against vancomycin-resistant Staphylococcus aureus isolate 557 after 24 hrs by modified broth macrodilution method; settings: isolate 557, 24 h; procedure, shortened: as §1
Staphylococcus aureus [21] = assay: Antibacterial activity against vancomycin-intermediate Staphylococcus aureus isolate 1984 after 24 hrs by modified broth macrodilution method; settings: isolate 1984, 24 h; procedure, shortened: as §1
Staphylococcus aureus [22] = assay: Antibacterial activity against community-acquired methicillin-resistant panton-valentine leukocidin-positive Staphylococcus aureus isolate 1468 after 24 hrs by modified broth macrodilution method; settings: isolate 1468, 24 h; procedure, shortened: as §1
Staphylococcus aureus [23] = assay: Antibacterial activity against vancomycin-susceptible Staphylococcus aureus after 24 hrs by modified broth macrodilution method
Procedure, shortened: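 MICs determined in recent clinical MRSA isolates by a modified broth macrodilution method per CLSI recommendations, with 24 h incubation. Daptomycin tests used Mueller-Hinton broth supplemented with calcium. Value is the lowest inhibitory drug concentration.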

Staphylococcus aureus [24] = assay: Antibacterial activity against vancomycin-intermediate Staphylococcus aureus isolate 1015 after 24 hrs by modified broth macrodilution method; settings: isolate 1015, 24 h; procedure, shortened: as §1
Staphylococcus aureus [25] = assay: Antibacterial activity against vancomycin-intermediate Staphylococcus aureus isolate 1003 after 24 hrs by modified broth macrodilution method; settings: isolate 1003, 24 h; procedure, shortened: as §1
Staphylococcus aureus [26] = assay: Antibacterial activity against hospital-acquired methicillin-resistant Staphylococcus aureus isolate 1743 after 24 hrs by modified broth macrodilution method; settings: isolate 1743, 24 h; procedure, shortened: as §1
Staphylococcus aureus [27] = assay: Antibacterial activity against community-acquired methicillin-resistant panton-valentine leukocidin-positive Staphylococcus aureus isolate 1471 after 24 hrs by modified broth macrodilution method; settings: isolate 1471, 24 h; procedure, shortened: as §1
Staphylococcus aureus [28] = assay: Antibacterial activity against vancomycin-hetero-intermediate Staphylococcus aureus isolate 618 after 24 hrs by modified broth macrodilution method; settings: isolate 618, 24 h; procedure, shortened: as §1
Staphylococcus aureus [29] = assay: Antibacterial activity against vancomycin-intermediate Staphylococcus aureus isolate 1287 after 24 hrs by modified broth macrodilution method; settings: isolate 1287, 24 h; procedure, shortened: as §1
Staphylococcus aureus [30] = assay: Antibacterial activity against community-acquired methicillin-resistant panton-valentine leukocidin-positive Staphylococcus aureus isolate 1472 after 24 hrs by modified broth macrodilution method; settings: isolate 1472, 24 h; procedure, shortened: as §1
Staphylococcus aureus [31] = assay: Antibacterial activity against vancomycin-intermediate Staphylococcus aureus isolate 1007 after 24 hrs by modified broth macrodilution method; settings: isolate 1007, 24 h; procedure, shortened: as §1
Staphylococcus aureus [32] = assay: Antibacterial activity against vancomycin-intermediate Staphylococcus aureus isolate 511 after 24 hrs by modified broth macrodilution method; settings: isolate 511, 24 h; procedure, shortened: as §1
Staphylococcus aureus [33] = assay: Antibacterial activity against vancomycin-intermediate Staphylococcus aureus isolate 555 after 24 hrs by modified broth macrodilution method; settings: isolate 555, 24 h; procedure, shortened: as §1
Staphylococcus aureus [34] = assay: Antibacterial activity against vancomycin-intermediate Staphylococcus aureus after 24 hrs by modified broth macrodilution method; procedure, shortened: as §1
Staphylococcus aureus [35] = assay: Antibacterial activity against vancomycin-resistant Staphylococcus aureus isolate 1264 after 24 hrs by modified broth macrodilution method; settings: isolate 1264, 24 h; procedure, shortened: as §1
Staphylococcus aureus [36] = assay: Antibacterial activity against vancomycin-intermediate Staphylococcus aureus isolate 1004 after 24 hrs by modified broth macrodilution method; settings: isolate 1004, 24 h; procedure, shortened: as §1
Staphylococcus aureus [37] = assay: Antibacterial activity against community-acquired methicillin-resistant panton-valentine leukocidin-positive Staphylococcus aureus isolate 815 after 24 hrs by modified broth macrodilution method; settings: isolate 815, 24 h; procedure, shortened: as §1
Staphylococcus aureus [38] = assay: Antibacterial activity against hospital-acquired methicillin-resistant Staphylococcus aureus isolate 1838 after 24 hrs by modified broth macrodilution method; settings: isolate 1838, 24 h; procedure, shortened: as §1
Staphylococcus aureus [39] = assay: Antibacterial activity against vancomycin-intermediate Staphylococcus aureus isolate 1008 after 24 hrs by modified broth macrodilution method; settings: isolate 1008, 24 h; procedure, shortened: as §1
Staphylococcus aureus [40] = assay: Antibacterial activity against vancomycin-intermediate Staphylococcus aureus isolate 1011 after 24 hrs by modified broth macrodilution method; settings: isolate 1011, 24 h; procedure, shortened: as §1
Staphylococcus aureus [41] = assay: Antibacterial activity against vancomycin-intermediate Staphylococcus aureus isolate 1014 after 24 hrs by modified broth macrodilution method; settings: isolate 1014, 24 h; procedure, shortened: as §1
Staphylococcus aureus [42] = assay: Antibacterial activity against hospital-acquired methicillin-resistant Staphylococcus aureus isolate 1867 after 24 hrs by modified broth macrodilution method; settings: isolate 1867, 24 h; procedure, shortened: as §1
Staphylococcus aureus [43] = assay: Antibacterial activity against vancomycin-hetero-intermediate Staphylococcus aureus isolate 873 after 24 hrs by modified broth macrodilution method; settings: isolate 873, 24 h; procedure, shortened: as §1
Staphylococcus aureus [44] = assay: Antibacterial activity against vancomycin-intermediate Staphylococcus aureus isolate 1016 after 24 hrs by modified broth macrodilution method; settings: isolate 1016, 24 h; procedure, shortened: as §1
Staphylococcus aureus [45] = assay: Antibacterial activity against hospital-acquired methicillin-resistant Staphylococcus aureus isolate 1751 after 24 hrs by modified broth macrodilution method; settings: isolate 1751, 24 h; procedure, shortened: as §1
Staphylococcus aureus [46] = assay: Antibacterial activity against vancomycin-intermediate Staphylococcus aureus isolate 1006 after 24 hrs by modified broth macrodilution method; settings: isolate 1006, 24 h; procedure, shortened: as §1
Staphylococcus aureus [47] = assay: Antibacterial activity against community-acquired methicillin-resistant panton-valentine leukocidin-positive Staphylococcus aureus isolate 1469 after 24 hrs by modified broth macrodilution method; settings: isolate 1469, 24 h; procedure, shortened: as §1
Staphylococcus aureus [48] = assay: Antibacterial activity against methicillin-resistant Staphylococcus aureus isolate 2003 after 24 hrs by modified broth macrodilution method; settings: isolate 2003, 24 h; procedure, shortened: as §1
Staphylococcus aureus [49] = assay: Antibacterial activity against vancomycin-intermediate Staphylococcus aureus isolate 770 after 24 hrs by modified broth macrodilution method; settings: isolate 770, 24 h; procedure, shortened: as §1
Staphylococcus aureus [50] = assay: Antibacterial activity against vancomycin-intermediate Staphylococcus aureus isolate 1013 after 24 hrs by modified broth macrodilution method; settings: isolate 1013, 24 h; procedure, shortened: as §1
Staphylococcus aureus [51] = assay: Antibacterial activity against vancomycin-resistant Staphylococcus aureus isolate 509 after 24 hrs by modified broth macrodilution method; settings: isolate 509, 24 h; procedure, shortened: as §1

SMILES: CN[C@@H]1[C@@H](O)[C@@](C)(O[C@@H]2[C@@H](O)[C@H](O[C@H]3OC(CNCCO)=CC[C@H]3N)[C@@H](N)C[C@H]2NC(=O)[C@H](O)CCN)OC[C@]1(C)O
- MIC (Staphylococcus aureus [1]): 2 µg/mL (≈ 3.3 µM)
- MIC (Staphylococcus aureus [2]): 0.5 µg/mL (≈ 0.824 µM)
- MIC (Staphylococcus aureus [3]): 2 µg/mL (≈ 3.3 µM)
- MIC (Staphylococcus aureus [4]): 4 µg/mL (≈ 6.59 µM)
- MIC (Staphylococcus aureus [5]): 1 µg/mL (≈ 1.65 µM)
- MIC (Staphylococcus aureus [6]): 2 µg/mL (≈ 3.3 µM)
- MIC (Staphylococcus aureus [7]): 2 µg/mL (≈ 3.3 µM)
- MIC (Staphylococcus aureus [8]): 2 µg/mL (≈ 3.3 µM)
- MIC (Staphylococcus aureus [9]): 1 µg/mL (≈ 1.65 µM)
- MIC (Staphylococcus aureus [10]): 2 µg/mL (≈ 3.3 µM)
- MIC (Staphylococcus aureus [11]): 2 µg/mL (≈ 3.3 µM)
- MIC (Staphylococcus aureus [12]): 4 µg/mL (≈ 6.59 µM)
- MIC (Staphylococcus aureus [13]): 4 µg/mL (≈ 6.59 µM)
- MIC (Staphylococcus aureus [14]): 4 µg/mL (≈ 6.59 µM)
- MIC (Staphylococcus aureus [15]): 4 µg/mL (≈ 6.59 µM)
- MIC (Staphylococcus aureus [16]): 1 µg/mL (≈ 1.65 µM)
- MIC (Staphylococcus aureus [17]): 2 µg/mL (≈ 3.3 µM)
- MIC (Staphylococcus aureus [18]): 2 µg/mL (≈ 3.3 µM)
- MIC (Staphylococcus aureus [19]): 2 µg/mL (≈ 3.3 µM)
- MIC (Staphylococcus aureus [20]): 0.5 µg/mL (≈ 0.824 µM)
- MIC (Staphylococcus aureus [21]): 4 µg/mL (≈ 6.59 µM)
- MIC (Staphylococcus aureus [22]): 4 µg/mL (≈ 6.59 µM)
- MIC (Staphylococcus aureus [23]): 2 µg/mL (≈ 3.3 µM)
- MIC (Staphylococcus aureus [24]): 4 µg/mL (≈ 6.59 µM)
- MIC (Staphylococcus aureus [25]): 1 µg/mL (≈ 1.65 µM)
- MIC (Staphylococcus aureus [26]): 2 µg/mL (≈ 3.3 µM)
- MIC (Staphylococcus aureus [27]): 4 µg/mL (≈ 6.59 µM)
- MIC (Staphylococcus aureus [28]): 1 µg/mL (≈ 1.65 µM)
- MIC (Staphylococcus aureus [29]): 4 µg/mL (≈ 6.59 µM)
- MIC (Staphylococcus aureus [30]): 2 µg/mL (≈ 3.3 µM)
- MIC (Staphylococcus aureus [31]): 1 µg/mL (≈ 1.65 µM)
- MIC (Staphylococcus aureus [32]): 2 µg/mL (≈ 3.3 µM)
- MIC (Staphylococcus aureus [33]): 4 µg/mL (≈ 6.59 µM)
- MIC (Staphylococcus aureus [34]): 1 µg/mL (≈ 1.65 µM)
- MIC (Staphylococcus aureus [35]): 1 µg/mL (≈ 1.65 µM)
- MIC (Staphylococcus aureus [36]): 4 µg/mL (≈ 6.59 µM)
- MIC (Staphylococcus aureus [37]): 4 µg/mL (≈ 6.59 µM)
- MIC (Staphylococcus aureus [38]): 2 µg/mL (≈ 3.3 µM)
- MIC (Staphylococcus aureus [39]): 2 µg/mL (≈ 3.3 µM)
- MIC (Staphylococcus aureus [40]): 2 µg/mL (≈ 3.3 µM)
- MIC (Staphylococcus aureus [41]): 2 µg/mL (≈ 3.3 µM)
- MIC (Staphylococcus aureus [42]): 4 µg/mL (≈ 6.59 µM)
- MIC (Staphylococcus aureus [43]): 1 µg/mL (≈ 1.65 µM)
- MIC (Staphylococcus aureus [44]): 2 µg/mL (≈ 3.3 µM)
- MIC (Staphylococcus aureus [45]): 2 µg/mL (≈ 3.3 µM)
- MIC (Staphylococcus aureus [46]): 4 µg/mL (≈ 6.59 µM)
- MIC (Staphylococcus aureus [47]): 4 µg/mL (≈ 6.59 µM)
- MIC (Staphylococcus aureus [48]): 8 µg/mL (≈ 13.2 µM)
- MIC (Staphylococcus aureus [49]): 2 µg/mL (≈ 3.3 µM)
- MIC (Staphylococcus aureus [50]): 2 µg/mL (≈ 3.3 µM)
- MIC (Staphylococcus aureus [51]): 1 µg/mL (≈ 1.65 µM)
